Source: PubChem BioAssay
IDH1 R132H inh: blocks human IDH1 R132H reductase activity; O75874; diaphorase/resazurin fluorescence, 60 min; inhibition, % at 10 µM; 70,000 tested, 0.18% active; AID 624101; in the data active means inhibition above about 34%; inconclusive means no clear call, values can overlap the other calls; inactive means below about 11%;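 further: 0% = DMSO and 100% = no enzyme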
Target sequence (O75874 whole entry R132H): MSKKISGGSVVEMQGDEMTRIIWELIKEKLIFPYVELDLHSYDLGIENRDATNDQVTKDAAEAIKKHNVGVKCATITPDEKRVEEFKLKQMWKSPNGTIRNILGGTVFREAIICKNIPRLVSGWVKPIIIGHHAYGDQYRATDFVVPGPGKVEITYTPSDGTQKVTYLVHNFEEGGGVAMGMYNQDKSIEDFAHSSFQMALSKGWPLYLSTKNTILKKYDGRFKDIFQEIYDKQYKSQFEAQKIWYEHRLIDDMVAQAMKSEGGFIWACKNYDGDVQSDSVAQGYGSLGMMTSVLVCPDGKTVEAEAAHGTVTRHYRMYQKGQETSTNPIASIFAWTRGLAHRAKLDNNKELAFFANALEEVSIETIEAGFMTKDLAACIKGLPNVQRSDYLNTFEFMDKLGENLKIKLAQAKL
KDM4C inh: KDM4C (human) demethylase inhibition. Q9H3R0. GST-KDM4C 2-372, H3K9me3 peptide, LANCE TR-FRET. inhibition, % at 12.5 µM. 96,000 tested, 0.15% active. AID 720574;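 active means mean replicate inhibition above about 25%, with at least 55% of replicates also reaching it, limit read from the data, passing the limit was not always enough; inconclusive means only one of those two conditions met; inactive means neither condition met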
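System – N-terminal GST-fused human GASC-1 (KDM4C) fragment, residues 2-372 · Input – enzyme final amount 10 nM · Technique – LANCE TR-FRET, Eu antibody, ULight-streptavidin, EDTA, ex 340 nm, em 618/671 nm · Medium – HEPES buffer, pH 7.5, plus ascorbate · Incubation – enzyme reaction 30 min, then detection 60 min, both room temperature · Reagent – H3K9me3 peptide with Fe(II)/2OG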
T cruzi growth-1: blocks T. cruzi growth in NIH3T3 culture; T. cruzi beta-gal in NIH3T3, GalScreen luminescence, 90 h; AID 624255; 77,000 tested, 5.9% active; inhibition, % at 8.34 µM;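 active means mean inhibition above about 93%, with at least 55% of replicates each passing it, limit read from the data, passing the limit was not always enough; inconclusive means only one of those two conditions holds; inactive means neither condition holds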
T cruzi growth-2: inhibitors of T. cruzi proliferation | shares compounds with T cruzi growth-1 | T. cruzi beta-gal in NIH3T3, GalScreen luminescence, 90 h | inhibition, % at 8.35 µM | 5,600 tested, 72% active | AID 651739;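 active means mean replicate inhibition above about 95% and at least 55% of replicates individually reaching it, limit read from the data; inconclusive means only one of the two criteria is met; inactive means neither criterion is met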
T cruzi growth-3: inhibitors of T. cruzi proliferation; shares compounds with T cruzi growth-1; T. cruzi beta-gal in NIH3T3, GalScreen luminescence, 90 h; inhibition, % at 2.09 µM; 5,600 tested, 21% active; AID 651740;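 active means mean inhibition above about 95%, with at least 55% of replicates also reaching it, limit read from the data; inconclusive means meets just one of the two conditions; inactive means meets neither condition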;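 further: plate controls were neutral control median for no effect and positive control median for full effect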
3T3 cytotox: kills mouse NIH/3T3 fibroblasts. shares compounds with T cruzi growth-1. NIH/3T3 viability, CellTiter-Glo ATP luminescence, 90 h. cytotoxicity (signal decrease), % at 8.35 µM. 5,600 tested, 14% active. AID 651742;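 active means mean signal decrease across replicates above about 35% based on untreated-well scatter, with enough replicates individually passing, limit read from the data; inconclusive means no rule stated though some were filed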;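 further: 0% = median of neutral control wells and 100% = median of positive control wells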
NIH3T3 tox 2: cytotoxicity in mouse NIH/3T3 fibroblasts; 5,600 tested, 56% active; AID 651744; shares compounds with T cruzi growth-1; NIH/3T3 viability, CellTiter-Glo ATP luminescence, 90 h; inhibition, % at 24.9 µM;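 active means mean loss of cell viability signal at or above a set limit, and enough replicates individually reaching it; inconclusive means meets only the mean limit or only the replicate share; inactive means meets neither condition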;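 further: 0% = median of neutral control wells and 100% = median of positive control wells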
* marks the source's active call; other numbers are inactive results; ? = inconclusive; . = no result given. Many of the other results were omitted from the sample, so hits are more common in it than they were.

SMILES	IDH1 R132H inh	KDM4C inh	T cruzi growth-1	T cruzi growth-2	T cruzi growth-3	3T3 cytotox	NIH3T3 tox 2
C[C@@H]1CN([C@@H](C)CO)S(=O)(=O)c2ccc(C#CC3CC3)cc2O[C@@H]1CN(C)C(=O)c1cccc(F)c1	.	0	.	.	.	.	.
C[C@H](CO)N1C[C@H](C)[C@H](CN(C)Cc2ccc(F)cc2)Oc2ncc(/C=C/c3ccccc3)cc2C1=O	0	-1	.	.	.	.	.
C[C@H](CO)N1C[C@H](C)[C@H](CN(C)Cc2ccccn2)Oc2cc(C#CCN(C)C)ccc2S1(=O)=O	2	5	89	.	.	.	.
C[C@@H]1CCCCO[C@@H](CN(C)Cc2ccc3c(c2)OCO3)[C@@H](C)CN([C@@H](C)CO)C(=O)c2cc(NC(=O)Nc3ccc(C(F)(F)F)cc3)ccc2O1	.	0	?	98*	114*	?	57*
C[C@@H]1CN([C@@H](C)CO)C(=O)c2cc(NC(=O)Nc3ccc(C(F)(F)F)cc3)ccc2O[C@@H](C)CCCCO[C@@H]1CN(C)Cc1ccc2c(c1)OCO2	2	0	123*	98*	113*	14	20
C[C@H](CO)N1C[C@H](C)[C@H](CN(C)S(=O)(=O)c2cccs2)Oc2ncc(C#Cc3ccc(C(F)(F)F)cc3)cc2C1=O	1	-3	9	.	.	.	.
CCOC(=O)N(C)C[C@@H]1OCc2cn(nn2)CCCC(=O)N([C@@H](C)CO)C[C@H]1C	.	0	1	.	.	.	.
COc1ccc(S(=O)(=O)Nc2cccc3c2O[C@H](CN(C)Cc2ccncc2)[C@@H](C)CN([C@H](C)CO)C3=O)cc1	4	0	.	.	.	.	.
CCC(=O)N1CCCCN2[C@@H](CO)[C@@H](c3ccc(-c4ccc(F)cc4)cc3)[C@@H]2C1	.	0	107*	79	69	16	70*
COc1ccc(NC(=O)N2CCCCN3[C@H](CO)[C@H](c4ccc(C#CCC(C)C)cc4)[C@@H]3C2)cc1	.	-1	121*	108*	96*	?	83*
N#C[C@H]1[C@@H](c2ccccc2)[C@@H](CO)N1S(=O)(=O)c1ccc(-c2ccccc2)cc1	.	2	96*	102*	77	10	23
C[C@@H]1CN([C@H](C)CO)S(=O)(=O)c2ccc(-c3ccccc3F)cc2O[C@@H]1CN(C)Cc1ccncc1	17	-1	110*	101*	77	35*	77*
Cc1ccccc1S(=O)(=O)Nc1ccc2c(c1)C(=O)N(C)[C@@H]1CC[C@@H](CC(=O)O)O[C@H]1CO2	.	1	18	.	.	.	.
O=C(C[C@@H]1CC[C@H]2[C@@H](COC[C@@H](O)CN2Cc2cc(F)ccc2F)O1)N[C@@H]1CCN(Cc2ccccc2)C1	.	3	95	.	.	.	.
Cc1cccc(-c2ccc([C@@H]3[C@@H](CO)N4CCCCN(C(=O)c5ccc6c(c5)OCO6)C[C@H]34)cc2)c1	.	-1	106*	104*	35	26	103*
CO[C@@H]1CN(C)C(=O)c2ccc(NC(=O)c3cc(C)on3)cc2OC[C@@H](C)N(C)C[C@H]1C	.	0	.	.	.	.	.
CCCNC(=O)[C@H]1[C@H](CO)[C@H]2Cn3c(ccc(C4=CCCCC4)c3=O)[C@H]2N1Cc1ccccc1F	.	2	103*	106*	5	1	?
CCN1[C@H](C(=O)N[C@H](C)c2ccccc2)[C@@H](CO)[C@@H]2Cn3c(ccc(-c4cccc(F)c4)c3=O)[C@@H]21	.	9	76	.	.	.	.
CO[C@@H]1CN(C)C(=O)c2cc(NC(=O)Nc3cc(F)ccc3F)ccc2OC[C@H](C)NC[C@@H]1C	0	0	35	.	.	.	.
C[C@@H]1CN([C@H](C)CO)C(=O)Cc2cc(N(C)C)ccc2O[C@H]1CN(C)C(=O)Nc1ccc(C(F)(F)F)cc1	4	0	81	.	.	.	.
CCC(NC(C)C)C(O)c1ccc(O)c(O)c1 (configuration not stated)	0	.	.	.	.	.	.
CC(C)NC(=O)Nc1ccc2c(c1)C(=O)N([C@H](C)CO)C[C@@H](C)[C@@H](CN(C)Cc1ccc3c(c1)OCO3)OCCCC[C@@H](C)O2	3	8	-3	.	.	.	.
CC(C)NC(=O)Nc1ccc2c(c1)C(=O)N([C@H](C)CO)C[C@@H](C)[C@H](CN(C)S(=O)(=O)c1ccc(Cl)cc1)OCCCC[C@@H](C)O2	3	-1	72	.	.	.	.
C[C@@H]1CN([C@H](C)CO)C(=O)c2cc(NC(=O)Nc3ccc(F)cc3)ccc2O[C@@H](C)CCCCO[C@@H]1CN(C)S(=O)(=O)c1ccc(F)cc1	.	0	67	.	.	.	.
C[C@H]1CN([C@@H](C)CO)S(=O)(=O)c2ccc(/C=C/c3ccccc3)cc2O[C@H]1CN(C)C(=O)NC1CCCC1	.	-2	102*	99*	73	34	102*
SMILES	IDH1 R132H inh	KDM4C inh	T cruzi growth-1	T cruzi growth-2	T cruzi growth-3	3T3 cytotox	NIH3T3 tox 2
CC(C)CC#Cc1ccc2c(c1)O[C@@H](CN(C)Cc1cncnc1)[C@@H](C)CN([C@@H](C)CO)S2(=O)=O	1	0	70	.	.	.	.
COc1ccc2c3c(n(C)c2c1)[C@H](CO)N(C(=O)c1ccc(F)cc1)CC31CCN(C(=O)Nc2ccc(F)cc2)CC1	.	-1	.	.	.	.	.
CN1CCN(C(=O)C[C@H]2C[C@@H]3c4cc(NC(=O)c5ccc6c(c5)OCO6)ccc4O[C@@H]3[C@@H](CO)O2)CC1	0	0	10	.	.	.	.
C[C@@H]1CN([C@@H](C)CO)C(=O)c2cc(NS(=O)(=O)c3ccc(Cl)cc3)ccc2O[C@H]1CN(C)Cc1ccc(C(=O)Nc2ccccc2N)cc1	.	5	69	.	.	.	.
COc1ccc(C#Cc2ccc([C@@H]3[C@@H](CO)N4CCCCN(Cc5ccccc5F)C[C@@H]34)cc2)cc1	.	-2	27	.	.	.	.
COc1cccc(-c2ccc3c(c2)O[C@H](CN(C)Cc2cccnc2)[C@H](C)CN([C@@H](C)CO)S3(=O)=O)c1	4	-1	100*	97*	101*	63*	66*
O=C(Nc1ccc(F)cc1)N[C@H]1CC[C@@H](CCn2cc(-c3ccccc3F)nn2)O[C@@H]1CO	0	3	.	.	.	.	.
CCC(=O)Nc1ccc2c(c1)C(=O)N(C)[C@H]1CC[C@@H](CC(=O)NCCc3ccncc3)O[C@H]1CO2	.	-2	36	.	.	.	.
C[C@@H]1CN([C@@H](C)CO)C(=O)c2cccc(NC(=O)Nc3ccc4c(c3)OCO4)c2O[C@H]1CN(C)S(=O)(=O)c1ccc(Cl)cc1	1	2	68	.	.	.	.
CCCNC(=O)N1[C@@H](C#N)[C@H](c2ccc(C3=CCCCC3)cc2)[C@@H]1CO	.	2	103*	98*	107*	21	33*
CN1c2ccc(C#Cc3cccnc3)cc2[C@@H]2[C@@H](CCN2S(=O)(=O)c2ccc(F)cc2)[C@H]1CO	.	-2	85	.	.	.	.
CC(C)CC#Cc1ccc2c(c1)O[C@@H](CN(C)Cc1ccccn1)[C@@H](C)CN([C@@H](C)CO)S2(=O)=O	-1	6	116*	105*	62	4	102*
C[C@H]1CN([C@@H](C)CO)C(=O)c2c(c3ccccc3n2C)-c2ccccc2CO[C@H]1CN(C)S(=O)(=O)c1ccccc1C#N	0	0	107*	91	76	?	85*
